# Measurements as given in ChEMBL document CHEMBL1132636, “Phthalein derivatives as a new tool for selectivity in thymidylate synthase inhibition” (J Med Chem, 1999).
# Legend:
# Streptococcus [1] = experiment: In vitro minimum concentration for germicidal effect on Streptococcus.; assay type: functional
# Streptococcus [2] = experiment: In vitro inhibition of Streptococcus growth.; assay type: functional
# Procedure, shortened: (§1)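 Bacterial clinical isolates (S. aureus, group D Streptococcus) grown in nutrient broth pH 7.2, inoculum 10³ cells/tube, with serial dilutions of compound from a DMSO stock.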
# Staphylococcus aureus [3] = experiment: In vitro evaluation for minimum germicidal effect on Staphylococcus aureus was determined; assay type: functional
# Staphylococcus aureus [4] = experiment: In vitro inhibition of Staphylococcus aureus growth.; assay type: functional; procedure, shortened: as §1
# Cryptococcus neoformans = experiment: In vitro inhibition of Cryptococcus neoformans growth.; assay type: functional
# Procedure, shortened: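 Cr. neoformans in Sabouraud dextrose broth pH 5.7, 10³ blastospores or CFU/tube, serial compound dilutions, 37 °C, read after 5 days. MIC is the lowest concentration with no macroscopic growth. MGC is taken by subculturing negative tubes onto drug-free Sabouraud agar.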
# MT4 = experiment: In vitro cytotoxicity against mock infected MT-4 cells.; assay type: functional; settings: Homo sapiens
# Procedure, shortened: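 Uninfected MT-4 cells, 1 × 10⁴ per well in RPMI with 10% FCS, with serial compound dilutions from a DMSO stock. Incubated 4 days at 37 °C, run in parallel with the anti-HIV assay. Viable cells counted by MTT; reported as CC50.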
# [5] = biological target: Thymidylate synthase (Homo sapiens) (UniProt P04818)
# [6] = Ratio of cytotoxic concentration to that of minimum inhibitory concentration against Streptococcus (CC50/MIC50).; assay type: functional
# [7] = system: thymidylate synthase (Lactobacillus casei)
# [8] = system: thymidylate synthase (Cryptococcus neoformans)
# [9] = system: thymidylate synthase (Pneumocystis carinii)
# [10] = biological target: T1, Thymidylate synthase (Lactobacillus casei) (UniProt P00469); experiment: Compound was evaluated for the percentage inhibition against Lactobacillus casei Thymidylate synthase (LcTS) at 27 uM; settings: Lacticaseibacillus casei
# T1 sequence (whole entry): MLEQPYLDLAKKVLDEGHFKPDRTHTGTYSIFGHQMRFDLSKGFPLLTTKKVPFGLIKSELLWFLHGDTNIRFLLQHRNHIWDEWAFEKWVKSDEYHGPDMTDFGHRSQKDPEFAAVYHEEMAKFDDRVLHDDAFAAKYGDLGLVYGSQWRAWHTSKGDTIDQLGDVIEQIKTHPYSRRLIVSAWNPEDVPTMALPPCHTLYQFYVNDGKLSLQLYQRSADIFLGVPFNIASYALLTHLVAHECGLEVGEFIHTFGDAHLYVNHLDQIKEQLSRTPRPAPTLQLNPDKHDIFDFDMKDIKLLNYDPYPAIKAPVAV
# Procedure, shortened: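 Single concentration 27 µM, initial TS rates measured with and without inhibitor; IF = Vii/Vi. Purified L. casei TS, TES 50 mM pH 7.4 buffer with MgCl2, formaldehyde, EDTA, 2-mercaptoethanol; dUMP 120 µM, folate 60 µM, 20 °C. Read-out is absorbance rise at 340 nm. At least three determinations, each within 10% of the mean.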
# [11] = biological target: T1, Thymidylate synthase (Lactobacillus casei); settings: Lacticaseibacillus casei
# Chain of Thymidylate synthase (Homo sapiens) (P04818 2-313 limits assumed): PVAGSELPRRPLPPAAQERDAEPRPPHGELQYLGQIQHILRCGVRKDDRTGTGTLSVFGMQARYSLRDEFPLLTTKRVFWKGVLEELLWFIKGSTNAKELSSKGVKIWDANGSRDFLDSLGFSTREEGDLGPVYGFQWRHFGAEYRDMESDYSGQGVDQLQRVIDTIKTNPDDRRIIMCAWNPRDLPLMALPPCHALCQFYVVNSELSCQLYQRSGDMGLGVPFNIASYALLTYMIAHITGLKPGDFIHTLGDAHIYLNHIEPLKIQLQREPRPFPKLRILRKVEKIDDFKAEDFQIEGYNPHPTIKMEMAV
Compound,MGC (Streptococcus [1]) [µM],MIC (Streptococcus [2]) [µM],MGC (Staphylococcus aureus [3]) [µM],MIC (Staphylococcus aureus [4]) [µM],MIC (Cryptococcus neoformans) [µM],CC50 (MT4) [µM],IF [5],SI [6],IF [7],IF [8],IF [9],inhibition [10] [%],IF [11]
O=C1OC(c2ccc(O)c(F)c2)(c2ccc(O)c(F)c2)c2cccc3cccc1c23,25,25,50,25,> 200,117,1,,,,,,
O=C1OC(c2ccc(O)c(Cl)c2)(c2ccc(O)c(Cl)c2)c2ccc(Br)c3cccc1c23.O=C1OC(c2ccc(O)c(Cl)c2)(c2ccc(O)c(Cl)c2)c2cccc3c(Br)ccc1c23,3.1,3.1,12.5,3.1,> 200,154,1,49.6,0.36,,,,
O=C1OC(c2ccc(O)c(Cl)c2)(c2ccc(O)c(Cl)c2)c2ccccc21,32,32,64,32,> 77,77,0.67,2.4,0.47,0.704,0.725,,
COc1ccc(C2(c3ccc(OC)cc3)OC(=O)c3cccc4cccc2c34)cc1,,> 21,,> 21,> 21,21,1,,0.624,0.836,0.749,47,
O=C1OC(c2ccc(O)cc2)(c2ccc(O)cc2)c2ccccc21 [PHENOLPHTHALEIN],58,38,,> 58,> 58,58,0.182,,,,,,0.444
O=C1OC(c2ccc(O)cc2)(c2ccc(O)cc2)c2ccc3c4c(ccc1c24)CC3,32,16,32,16,> 53,53,0.475,3.3,0.409,0.344,0.344,,
O=C1OC(c2ccc(O)cc2)(c2ccc(O)cc2)c2cc3ccccc3cc21,34,34,68,17,> 79,79,0.594,2.3,0.247,0.215,0.459,,
O=C1OC(c2ccc(O)c(Cl)c2)(c2ccc(O)c(Cl)c2)c2cc3ccccc3cc21,6.2,3.1,6.2,3.1,> 200,120,0.103,39.6,0.093,,,,
O=C1OC(O)(c2ccccc2O)c2cccc3cccc1c23 (stereo not drawn),263,171,,> 263,18.7,263,0.957,1.5,0.781,0.576,0.151,,
O=C1OC(c2ccc(O)cc2)(c2ccc(O)cc2)c2cccc3cccc1c23,34,17,41,34,> 41,41,0.272,,,,,,
O=C1OC(c2ccc(O)c(F)c2)(c2ccc(O)c(F)c2)c2cc3ccccc3cc21,15,15,30,15,> 94,94,0.521,6.2,0.298,0.507,0.582,,
O=C1OC(c2ccc(O)c(Cl)c2)(c2ccc(O)c(Cl)c2)c2ccc(Cl)c3cccc1c23.O=C1OC(c2ccc(O)c(Cl)c2)(c2ccc(O)c(Cl)c2)c2cccc3c(Cl)ccc1c23,1.6,1.6,3,3,9.37,63,1,,,,,,
O=C1OC(c2ccc(O)cc2)(c2ccc(O)cc2)c2ccc(Br)c3cccc1c23.O=C1OC(c2ccc(O)cc2)(c2ccc(O)cc2)c2cccc3c(Br)ccc1c23,28,7,28,7,37.5,76,0.453,10.8,0.112,0.243,0.536,,
O=C1OC(c2ccc(O)cc2)(c2ccc(O)c3ccccc23)c2ccccc21 (stereo not drawn),34,8,54,17,> 54,54,0.172,6.7,0.529,0.389,0.498,,
O=C1OC(c2ccc(O)c(Cl)c2)(c2ccc(O)c(Cl)c2)c2cccc3cccc1c23,3.5,1.8,14,7,9.37,46,0.814,,,,,,
O=C1OC(c2ccc(O)cc2)(c2ccc(O)cc2)c2ccc(Cl)c3cccc1c23.O=C1OC(c2ccc(O)cc2)(c2ccc(O)cc2)c2cccc3c(Cl)ccc1c23,8,8,16,8,> 69,69,0.438,,,,,,
O=C1OC(O)(c2ccc(O)c(Cl)c2)c2ccc([N+](=O)[O-])c3cccc1c23 (stereo not drawn),8,8,17,4,> 66,66,1,8.24,0.086,< 0.04,0.418,,
O=C1OC(c2ccc(O)cc2)(c2ccc(O)cc2)c2ccc([N+](=O)[O-])c3cccc1c23,,> 41,30,15,> 41,41,0.424,,,,,,
Cc1ccc(C(C)C)c(O)c1C1(O)OC(=O)c2cccc3cccc1c23 (stereo not drawn),>89,72,,> 89,> 89,89,1,,,,,,
